Broadly, the EC50 is the concentration giving half of the maximal effect.

Experiment [1] relates to Human immunodeficiency virus 1. As to the kind of experiment: Selectivity ratio of EC50 for HIV1 harboring capsid I201V mutant protein infected in human HeLa cells to EC50 for wild type HIV1 infected in human HeLa cells. Type of experiment: functional. The gist of the method:
(§1)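 MT-2 cells were infected for 2 h with wild-type NL4-3 or recombinant NL4-3 carrying CA I201V or SP1 A1V. They were then cocultured with HeLa CD4 LTR/beta-Gal indicator cells in serially diluted compound. Beta-gal reporter was read after 4 days. EC50s are means ± SD of 3–6 experiments. Fold change is mutant EC50 divided by wild-type EC50.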

For experiment [2], the system named is Human immunodeficiency virus 1. As to the kind of experiment: Antiviral activity against HIV1 harboring spacer peptide A1V mutant protein infected in human HeLa cells assessed as decrease in viral infection after […] by beta-galactosidase reporter gene assay. To be noted: Human immunodeficiency virus 1, HeLa. Type of experiment: functional, organism-based. Summed up:
as §1
(In general: Reporter assays use an easily measured gene product as a stand-in for the process of interest.)

The subject of experiment [3] is Human immunodeficiency virus 1. Description: Antiviral activity against wild type HIV1 infected in human HeLa cells assessed as decrease in viral infection after 72 hrs by beta-galactosidase reporter gene assay. Type of experiment: functional, organism-based. To be noted: Human immunodeficiency virus 1, HeLa. The gist of the method:
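HeLa CD4 LTR/β-Gal cells (1 × 10⁴/well, DMEM + 10% FBS) were pretreated with half-log compound dilutions. They were then infected at MOI 0.03 with single-cycle NL4-3 ΔEnv reporter virus pseudotyped with envelope from HEK 293 cotransfection. EC50 was the concentration halving β-galactosidase activity versus infected untreated cells. Values are mean ± SD or representative of three experiments.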

The subject of experiment [4] is Human immunodeficiency virus 1. As to the kind of experiment: Selectivity ratio of EC50 for HIV1 harboring spacer peptide A1V mutant protein infected in human HeLa cells to EC50 for wild type HIV1 infected in human HeLa cells. Type of experiment: functional. The gist of the method: as §1
Experiment [5] concerns Human immunodeficiency virus 1. Description: Antiviral activity against HIV1 harboring capsid I201V mutant protein infected in human HeLa cells assessed as decrease in viral infection after 72 hrs by beta-galactosidase reporter gene assay. Type of experiment: functional, organism-based. The settings on record: Human immunodeficiency virus 1, HeLa.
The subject of experiment [6] is Human immunodeficiency virus 1. Description: Antiviral activity against HIV1 NL4-3 infected in human HeLa cells assessed as decrease in single-cycle viral infection after 72 hrs by beta-galactosidase reporter gene assay. Type of experiment: functional, organism-based. The settings on record: Human immunodeficiency virus 1, NL4-3, HeLa. The gist of the method:
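HeLa CD4 LTR/beta-Gal cells (1 × 10⁴/well, DMEM + 10% FBS) were pre-dosed with half-log compound dilutions. They were infected at MOI 0.03 with single-cycle NL4-3 reporter virus made by cotransfecting HEK 293 cells with pNL4-3deltaEnv and an NL4-3 envelope vector. EC50 is from beta-gal reporter activity relative to infected untreated cells, across three experiments.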

Experiment [7] has as its system Human immunodeficiency virus 1. As to the kind of experiment: Antiviral activity against HIV1 NL4-3 infected in HEK293 cells assessed as decrease in virus production at 2 times EC90 after 72 hrs by beta-galactosidase reporter gene assay. Type of experiment: functional.

Consider `Cc1c(O)cccc1C(=O)N[C@@H](CSc1ccccc1)[C@H](O)CN1C[C@H]2CCCC[C@H]2C[C@H]1C(=O)NC(C)(C)C` [NELFINAVIR], for which the “Ratio EC50” value in experiment [1] is reported as 1; in experiment [4] it was 2. For the same molecule, the EC50 is 38 nM in experiment [2], 16 nM in experiment [3], 13 nM in experiment [5] and > 1000 nM in experiment [6]. The “inhibition (INH)” value in experiment [7] came to 76%.

As to `C=C(C)[C@@H]1CC[C@]2(C(=O)O)CC[C@]3(C)[C@H](CC[C@@H]4[C@@]5(C)CC[C@H](OC(=O)CC(C)(C)C(=O)O)C(C)(C)[C@@H]5CC[C@]43C)[C@@H]12` [BEVIRIMAT], the entries for the “Ratio EC50” value in experiment [1] and in experiment [4] were 32 and >111, respectively. Also, the EC50 in experiment [2] was > 1000 nM; in experiment [3] it was 9 nM; in experiment [5] it was 290 nM.

As for `O=C1Nc2ccc(Cl)cc2[C@@](C#CC2CC2)(C(F)(F)F)O1` [EFAVIRENZ], the concentration for a half-maximal effect (EC50) turned out to be 1 nM in experiment [2] and 0.6 nM in experiment [5]. In experiment [7], the “inhibition (INH)” value turned out to be 24%.
